The record followed here is ChEMBL document CHEMBL1138560, “Synthesis of amidine and amide derivatives and their evaluation for anti-inflammatory and analgesic activities” (2009).

Each structure is given as a SMILES string.

The subject of experiment [1] is Rattus norvegicus. The experiment can be described thus: Antiinflammatory activity against carrageenan-induced paw edema in Charles Foster albino rat at 50 mg/kg, po administered 30 mins before carrageenan challenge measured after 1 to 3 hrs. The class given is functional. The gist of the method: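 Groups of five rats, both sexes, 120–160 g, pregnant females excluded; 30 min after oral dose, 0.20 ml of 1% fresh carrageenan in 0.9% NaCl injected into hind-paw plantar aponeurosis; paw volume by water plethysmometer before and 1–3 h after; % inhibition = [1 − Dt/Dc] × 100 versus carrageenan-only control group of five.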
In general terms: The carrageenan paw model is a standard test of acute inflammation.

For experiment [2], the system named is Mus musculus. The experiment can be described thus: Analgesic activity against acetic acid-induced writhes in mouse at 50 mg/kg, po administered 30 mins before acetic acid challenge measured for 60 mins. The class given is functional. The gist of the method: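 Mice of both sexes, 20–30 g, non-pregnant, groups of five; oral test dose given 30 min before 0.25 ml/mouse of 0.5% acetic acid; writhes counted over the following 60 min; group mean writhes expressed as percent decrease versus untreated control group of five mice.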

As to `N=C(/N=c1\scc(-c2ccccc2)n1-c1ccc(Cl)cc1)c1ccccn1`, the Activity in experiment [1] is listed as 17%; in experiment [2], 12%.

As for `N=C(/N=c1\scc(-c2ccccc2)n1-c1ccc([N+](=O)[O-])cc1)c1ccccn1`, the figures for the Activity in experiment [1] and in experiment [2] were 26% and 18%, respectively.

On to `N=C(/N=c1\scc(-c2ccccc2)n1-c1ccccc1[N+](=O)[O-])c1ccccn1`, for which, in experiment [1], the Activity turned out to be 49%.

With `CCOc1ccc(-c2cs/c(=N\C(=N)c3ccccn3)n2-c2ccccc2)cc1`, the figures for the Activity in experiment [1] and in experiment [2] were 0% and 50%, respectively.

Turning to `Cc1ccccc1-n1c(-c2ccccc2)cs/c1=N\C(=N)c1ccccn1`, the Activity in experiment [1] was found to be 0%; in experiment [2], 50%.

With `COc1ccc(-n2c(-c3ccccc3)cs/c2=N\C(=N)c2ccccn2)cc1`, the Activity came to 17% in experiment [1] and 12% in experiment [2].

Take `CC(=O)c1ccc(-n2c(-c3ccccc3)cs/c2=N\C(=N)c2ccccn2)cc1`: the values for the Activity in experiment [1] and in experiment [2] were 20% and 25%, respectively.

In turn, `O=C(/N=c1\scc(-c2ccccc2)n1-c1ccc(Cl)cc1)c1cc(=O)[nH]c(=O)[nH]1` yielded an Activity in experiment [1] of 2%.

`O=C(CC1NC(=O)NC1=O)/N=c1\scc(-c2ccccc2)n1-c1ccccc1[N+](=O)[O-]` (stereo unspecified): the Activity in experiment [1] worked out at 17%.

For the compound `O=C(CC1NC(=O)NC1=O)/N=c1\scc(-c2ccccc2)n1-c1ccc([N+](=O)[O-])cc1` (stereo unspecified), the Activity in experiment [1] is listed as 34%.

Take `N=C(/N=c1\scc(-c2ccc(Br)cc2)n1-c1ccc2ccccc2c1)c1ccccn1`: the Activity in experiment [1] stood at 0%; in experiment [2], 40%.

In the case of `COc1ccc(-n2c(-c3ccccc3)cs/c2=N\C(=O)c2cc(=O)[nH]c(=O)[nH]2)cc1`, the Activity was 9% in experiment [1] and 8% in experiment [2].

On to `CC(=O)c1ccc(-n2c(-c3ccccc3)cs/c2=N\C(=O)c2cc(=O)[nH]c(=O)[nH]2)cc1`, for which the Activity was 12% in experiment [1] and 8% in experiment [2].

In experiment [1], `O=C(/N=c1\scc(-c2ccccc2)n1-c1ccccc1[N+](=O)[O-])c1cc(=O)[nH]c(=O)[nH]1` displayed an Activity of 25%.

Take `COc1ccc(-c2cs/c(=N\C(=O)c3cc(=O)[nH]c(=O)[nH]3)n2-c2ccc([N+](=O)[O-])cc2)cc1`: the Activity was found to be 15% in experiment [1] and 10% in experiment [2].

In experiment [1], `COc1ccccc1-n1c(-c2ccccc2)cs/c1=N\C(=N)c1ccccn1` had an Activity of 23%.

Take `O=C(CC1NC(=O)NC1=O)/N=c1\scc(-c2ccccc2)n1-c1ccc(Cl)cc1` (stereo unspecified): the Activity in experiment [1] was 10%; in experiment [2] it was 0%.

With `CC(=O)Oc1ccccc1C(=O)O` [ASPIRIN], the Activity in experiment [1] was 43%.

For `CC(C)Cc1ccc(C(C)C(=O)O)cc1` (stereo unspecified) [IBUPROFEN], the Activity in experiment [1] is reported as 39%; in experiment [2] it was 50%.
